Results reported in ChEMBL document CHEMBL2417552, “Screen of pseudopeptidic inhibitors of human sirtuins 1-3: two lead compounds with antiproliferative effects in cancer cells” (J Med Chem, 2013).
Activity calls are given as the source filed them. The calls are words filed in the database; no cut-off is given here.

Legend:
[1] = molecular target: T1, NAD-dependent protein deacetylase sirtuin-2 (Homo sapiens, UniProt Q8IXJ6); assay: Inhibition of human recombinant GST-tagged SIRT2 using KI179 as substrate preincubated for 5 mins followed by enzyme addition measured after 1 hr by fluorescence assay
T1 sequence (Q8IXJ6 whole entry): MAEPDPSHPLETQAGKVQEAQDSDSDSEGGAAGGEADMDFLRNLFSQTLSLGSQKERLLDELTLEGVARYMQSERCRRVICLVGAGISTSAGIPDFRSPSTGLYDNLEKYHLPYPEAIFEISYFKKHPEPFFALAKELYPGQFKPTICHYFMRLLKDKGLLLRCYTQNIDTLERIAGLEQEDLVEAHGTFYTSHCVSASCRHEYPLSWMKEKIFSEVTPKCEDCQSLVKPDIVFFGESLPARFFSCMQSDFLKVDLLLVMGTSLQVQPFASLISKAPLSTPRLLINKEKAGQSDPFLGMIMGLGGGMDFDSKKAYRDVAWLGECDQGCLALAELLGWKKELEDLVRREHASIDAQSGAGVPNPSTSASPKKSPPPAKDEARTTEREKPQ
Summary of the method: (§1)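 Fluor de Lys deacetylation assay. […] Mix preincubated 5 min at room temperature, started with enzyme, run 1 h at 37°C. Developer with 2 mM nicotinamide then added for 45 min at 37°C before fluorescence reading.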

[2] = system: MCF7; assay: Effect on alpha-tubulin acetylation in human MCF7 cells at 50 uM after 6 to 18 hrs by Western blotting analysis; format: functional, cell-based
Summary of the method: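 MCF-7 cells seeded 24 h ahead, treated for 6 or 18 h, then lysed in M-PER. Lysates run on SDS-PAGE, transferred to nitrocellulose and probed with mouse monoclonal anti-acetylated α-tubulin and anti-total α-tubulin. Detection with peroxidase anti-mouse secondary and ECL Plus.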

[3] = system: A549; assay: Cell cycle arrest in human A549 cells assessed as accumulation at G1 phase at 100 uM after 18 hrs by propidium iodide staining-based FACS flow cytometric analysis (reference value: 62.3%); format: functional
[4] = system: A549; assay: Growth inhibition of human A549 cells at >= 50 uM after 48 hrs by sulforhodamine B assay; format: functional, cell-based
[5] = system: MCF7; assay: Cell cycle arrest in human MCF7 cells assessed as accumulation at S phase at 100 uM after 18 hrs by propidium iodide staining-based FACS flow cytometric analysis (reference value: 12.6%); format: functional
[6] = system: MCF7; assay: Cytotoxicity against human MCF7 cells at 50 uM by LDH assay; format: functional, cell-based
[7] = system: MCF7; assay: Cell cycle arrest in human MCF7 cells assessed as accumulation at G1 phase at 100 uM after 18 hrs by propidium iodide staining-based FACS flow cytometric analysis (reference value: 67.6%); format: functional
[8] = system: MCF7; assay: Growth inhibition of human MCF7 cells at >= 50 uM after 72 hrs by sulforhodamine B assay
[9] = molecular target: T2, NAD-dependent protein deacetylase sirtuin-1 (Homo sapiens) (UniProt Q96EB6); assay: Inhibition of SIRT1 in etoposide-induced human MCF7 cells assessed as increase in p53 acetylation at Lys382 at 50 uM after 5 hrs by Western blotting analysis; format: cell-based
T2 sequence (whole entry): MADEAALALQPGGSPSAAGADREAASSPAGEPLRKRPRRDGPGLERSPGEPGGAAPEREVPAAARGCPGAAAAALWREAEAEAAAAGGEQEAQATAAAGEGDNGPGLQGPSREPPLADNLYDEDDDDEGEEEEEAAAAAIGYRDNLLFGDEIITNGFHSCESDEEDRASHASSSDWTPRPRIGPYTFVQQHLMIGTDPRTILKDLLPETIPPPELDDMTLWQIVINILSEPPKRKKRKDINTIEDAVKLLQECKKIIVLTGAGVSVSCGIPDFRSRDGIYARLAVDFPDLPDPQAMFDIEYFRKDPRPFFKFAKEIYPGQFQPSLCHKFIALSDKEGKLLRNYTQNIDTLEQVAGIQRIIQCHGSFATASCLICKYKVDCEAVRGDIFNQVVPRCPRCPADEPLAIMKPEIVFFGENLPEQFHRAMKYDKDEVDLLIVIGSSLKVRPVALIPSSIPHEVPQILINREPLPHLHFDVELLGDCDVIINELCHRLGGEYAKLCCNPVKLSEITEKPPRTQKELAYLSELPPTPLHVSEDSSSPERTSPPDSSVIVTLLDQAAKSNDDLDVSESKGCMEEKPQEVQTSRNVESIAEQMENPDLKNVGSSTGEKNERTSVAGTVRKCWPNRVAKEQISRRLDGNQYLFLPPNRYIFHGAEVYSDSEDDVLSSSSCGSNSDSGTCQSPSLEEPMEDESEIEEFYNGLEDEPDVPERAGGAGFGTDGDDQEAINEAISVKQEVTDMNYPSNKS
Summary of the method: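 MCF-7 cells seeded 24 h ahead, then given 50 μM compound and 100 μM etoposide together for 5 h before harvest. Acetylated p53 detected by Western blot; run once per compound.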

[10] = system: A549; assay: Cell cycle arrest in human A549 cells assessed as accumulation at G2 phase at 100 uM after 18 hrs by propidium iodide staining-based FACS flow cytometric analysis (reference value: 19.4%); format: functional
[11] = Cytotoxicity against human ARPE19 cells at 20 uM by LDH assay; format: cell-based; settings: arpe-19, 20 µM
[12] = molecular target: T2, NAD-dependent protein deacetylase sirtuin-1 (Homo sapiens); settings: at 50 µM
[13] = system: MCF7; assay: Cell cycle arrest in human MCF7 cells assessed as accumulation at G2 phase at 100 uM after 18 hrs by propidium iodide staining-based FACS flow cytometric analysis (reference value: 14.7%); format: functional
[14] = Cytotoxicity against human SH-SY5Y cells at 20 uM by LDH assay; format: cell-based
[15] = molecular target: T2, NAD-dependent protein deacetylase sirtuin-1 (Homo sapiens); assay: Inhibition of SIRT1 in etoposide-induced human ARPE19 cells assessed as increase in p53 acetylation at Lys382 at 20 uM after 5 hrs by Western blotting analysis; format: cell-based
Summary of the method: (§2)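 ARPE-19 or SH-SY5Y cells seeded 24 h ahead, then given 20 μM compound and 100 μM etoposide together for 5 h before harvest. Acetylated p53 detected by Western blot. Mean ± SEM of 2 independent experiments.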

[16] = system: A549; assay: Cell cycle arrest in human A549 cells assessed as accumulation at S phase at 100 uM after 18 hrs by propidium iodide staining-based FACS flow cytometric analysis (reference value: 17.8%); format: functional
[17] = molecular target: T3, NAD-dependent protein deacetylase sirtuin-2 (Homo sapiens) (UniProt Q8IXJ6); assay: Inhibition of human recombinant GST-tagged SIRT2 using KI179 as substrate at 50 uM preincubated for 5 mins followed by enzyme addition measured after 1 hr by fluorescence assay relative to control
T3 sequence (whole entry): T1 sequence (Q8IXJ6 whole entry)
Summary of the method: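 Recombinant GST-SIRT2, Fluor de Lys assay in SIRT assay buffer. Acetylated peptide KI179 at 0.7 Km (Km 198 µM) and NAD+ at 0.9 Km (reported Km 547 µM). Buffer, substrate, NAD+ and compound in DMSO preincubated 5 min at room temperature. Enzyme added to start; 1 h at 37 °C. Developer with 2 mM nicotinamide added; 45 min at 37 °C; fluorescence read. Mean ± SD, ≥3 experiments.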

[18] = molecular target: T4, NAD-dependent protein deacetylase sirtuin-1 (Homo sapiens, UniProt Q96EB6); assay: Inhibition of human recombinant GST-tagged SIRT1 using KI177 as substrate preincubated for 5 mins followed by enzyme addition measured after 1 hr by fluorescence assay; summary of the method: as §1
T4 sequence (Q96EB6 whole entry): T2 sequence (whole entry)

[19] = molecular target: T2, NAD-dependent protein deacetylase sirtuin-1 (Homo sapiens); assay: Inhibition of SIRT1 in etoposide-induced human SH-SY5Y cells assessed as increase in p53 acetylation at Lys382 at 20 uM after 5 hrs by Western blotting analysis; format: cell-based; summary of the method: as §2
[20] = system: MCF7; assay: Cytotoxicity against human MCF7 cells assessed as cell death at 100 uM after 18 hrs by propidium iodide staining-based FACS flow cytometric analysis; format: functional
[21] = system: A549; assay: Cytotoxicity against human A549 cells assessed as cell death at 100 uM after 18 hrs by propidium iodide staining-based FACS flow cytometric analysis; format: functional
[22] = molecular target: T5, NAD-dependent protein deacetylase sirtuin-3, mitochondrial (Homo sapiens, UniProt Q9NTG7); assay: Inhibition of human recombinant His-tagged SIRT3 using KI179 as substrate preincubated for 5 mins followed by enzyme addition measured after 1 hr by fluorescence assay
T5 sequence (Q9NTG7 whole entry): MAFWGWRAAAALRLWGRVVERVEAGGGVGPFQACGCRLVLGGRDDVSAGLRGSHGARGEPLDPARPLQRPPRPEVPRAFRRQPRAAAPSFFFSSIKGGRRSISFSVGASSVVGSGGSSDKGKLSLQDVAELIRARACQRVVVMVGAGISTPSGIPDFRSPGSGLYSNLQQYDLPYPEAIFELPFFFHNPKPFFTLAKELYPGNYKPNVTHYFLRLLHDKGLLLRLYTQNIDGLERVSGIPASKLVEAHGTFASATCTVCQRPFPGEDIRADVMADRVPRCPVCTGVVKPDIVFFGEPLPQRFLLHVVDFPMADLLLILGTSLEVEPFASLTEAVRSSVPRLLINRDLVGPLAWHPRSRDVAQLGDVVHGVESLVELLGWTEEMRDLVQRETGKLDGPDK

[23] = system: A549; assay: Growth inhibition of human A549 cells up to 200 uM after 48 hrs by sulforhodamine B assay; format: functional, cell-based
[24] = molecular target: T6, NAD-dependent protein deacetylase sirtuin-3, mitochondrial (Homo sapiens) (UniProt Q9NTG7); settings: at 50 µM
T6 sequence (whole entry): T5 sequence (Q9NTG7 whole entry)

[25] = system: MCF7; assay: Growth inhibition of human MCF7 cells up to 200 uM after 72 hrs by sulforhodamine B assay

| SMILES | IC50 [1] | Activity [2] | Activity [6] | inhibition [9] | Activity [11] | inhibition [12] | Activity [14] | inhibition [15] | inhibition [17] | IC50 [18] | inhibition [19] | other results |
| --- | --- | --- | --- | --- | --- | --- | --- | --- | --- | --- | --- | --- |
| COc1ccc2[nH]cc(CCNC(=O)[C@H](CCCCNC(C)=S)NC(=O)OCc3ccccc3)c2c1 | 25.8 µM | inactive | inactive | Active | Non-toxic | 88% | Non-toxic | Active | 66% | 5.98 µM | Active | Activity [3]: 85.7%; growth inhibition (GI) [4]: Active; Activity [5]: 5.7%; Activity [7]: 77.4%; growth inhibition (GI) [8]: Active; Activity [10]: 9.9%; Activity [13]: 13.2%; Activity [16]: 3%; Activity [20]: inactive; Activity [21]: inactive |
| CC(=S)NCCCC[C@H](NC(=O)[C@@H]1C[C@@H](O)CN1C(=O)OCc1ccccc1)C(=O)NCC(=O)c1ccccc1 | 1.8 µM | inactive | inactive | Active | Non-toxic | 99% | Non-toxic | Active | 96% | 0.24 µM | Active | IC50 [22]: 3.89 µM; growth inhibition (GI) [23]: inactive; inhibition [24]: 90%; growth inhibition (GI) [25]: inactive |
